INS-1E rescue: rescue of cytokine-induced death in INS-1E beta cells. INS-1E cytokine-induced death, ATP luminescence, 48 h; normalised: neutral wells 0, positive control 100. protection from cytokine-induced ATP loss, % at 10 µM. 20,000 compounds, 0.1% hits. AID 488910;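 active = mean replicate protection from cytokine-induced ATP loss at least 50% and at least 75% of replicates each reaching 50%; inconclusive = meets only one of the two criteria, mean or replicate share; inactive = fails both the mean and replicate share criteria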
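Assay system: INS-1E rat cells / Quantity: 8000 cells per well / Medium: RPMI without phenol red, 5% FBS / Probe or stimulus: three-cytokine cocktail (IFN-γ, TNF-α, IL-1β) / Dosing: one compound concentration, pin transfer / Timing: 48 h co-treatment, 10 min post-lysis read / Technique: CellTiter-Glo luminescence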
YB-1 expression: YB-1 expression inhibition; U2OS, qRT-PCR YB-1 vs CDIP delta delta Cp, 16 h; active compounds read high; zero = DMSO, each unit about twofold; delta delta Cp (YB-1 minus CDIP) (no concentration beside the values); 30,000 compounds, 0.37% hits; AID 434959;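 active = delta delta Cp rounded down to an integer at or above 3, about 3 SD of DMSO wells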;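 note: higher means less YB-1 transcript or more CDIP transcript relative to DMSO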
T cruzi HTS: intracellular Trypanosoma cruzi inhibition; intracellular Trypanosoma cruzi in host cells, plate reader; activity score (inhibition), % at 5.01 µM; 22,000 compounds, 4.9% hits; in the data active = activity score above about 55%; inconclusive = no clear call, values can overlap the other calls;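 note: parasites and compound incubated about four days before reading; 0% = median of neutral control wells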
* = called active by the depositor; ? = inconclusive; . = no result shown. Only a selection was taken, and hits are over-represented in it overall.

SMILES	INS-1E rescue	YB-1 expression	T cruzi HTS
C[C@@H]1CN([C@@H](C)CO)C(=O)c2cc(NC(=O)Nc3ccc(C(F)(F)F)cc3)ccc2O[C@@H]1CN(C)C(=O)Nc1ccc(F)cc1	-49	-0.44	58*
C[C@@H]1CCCCO[C@@H](CN(C)CC2CC2)[C@@H](C)CN([C@H](C)CO)C(=O)c2cc(NC(=O)Nc3ccc(C(F)(F)F)cc3)ccc2O1	-13	0.1	53
COC(=O)c1c(C(=O)OC)c2n(c1C)CSC2	.	-0.2	.
C[C@H]1CN([C@@H](C)CO)C(=O)c2cc(NS(=O)(=O)c3ccc(F)cc3)ccc2O[C@H]1CN(C)Cc1ccc(C(F)(F)F)cc1	.	0.28	55*
C[C@H](CO)N1C[C@H](C)[C@@H](CN(C)C(=O)Nc2ccc(F)cc2)Oc2c(NC(=O)c3nc4ccccc4s3)cccc2C1=O	-2	0.00091	-6
CC1OC(OC2CCC3(C)C(CCC4(C)C3CC=C3C5CC(C)(C)CCC5(C(=O)OC5OC(CO)C(OC6OCC(OC7OC(CO)C(O)C(O)C7O)C(OC7OCC(O)C(O)C7O)C6O)C(O)C5O)CCC34C)C2(C)C)C(O)C(O)C1OC1OCC(O)C(O)C1O (centres undefined)	.	-0.051	.
C[C@@H]1CCCCO[C@@H](CN(C)C(=O)Nc2ccccc2)[C@@H](C)CN([C@H](C)CO)C(=O)c2cc(NC(=O)Nc3ccccc3)ccc2O1	2	0.057	-5
COc1ccc(NC(C)=S)cc1C	.	-0.054	.
C[C@H](CO)N1C[C@H](C)[C@H](CN(C)Cc2ccccc2)Oc2ccc(NC(=O)Cc3ccccc3)cc2CC1=O	-4	0.039	29
COc1ccc(NC(=O)Nc2cccc3c2O[C@H](CN(C)Cc2ccc(C(F)(F)F)cc2)[C@@H](C)CN([C@H](C)CO)C3=O)cc1	-13	0.54	-3
CNC(=O)c1cc(C#N)c(SC)s1	.	-0.46	.
Cc1nc(SC2CCCCN(C(=O)c3ccc(Cl)cc3)C2=O)c2c3c(sc2n1)CCCC3 (centres undefined)	.	-0.2	.
CCc1ccc2c(c1)=C(c1[nH]c(=S)[nH]c1O)C(=O)N=2	.	0.24	.
C[C@H](CO)N1C[C@H](C)[C@H](CN(C)CC2CCCCC2)Oc2c(NC(=O)CCCCCC(=O)Nc3ccccc3N)cccc2C1=O	6	0.34	39
C[C@H](CO)N1C[C@H](C)[C@H](CN(C)S(=O)(=O)c2ccc(F)cc2)Oc2ncc(-c3cccc(F)c3)cc2C1=O	.	-0.17	28
C[C@@H]1CCCCO[C@@H](CN(C)Cc2ccc(C(F)(F)F)cc2)[C@@H](C)CN([C@H](C)CO)C(=O)c2cc(NC(=O)Cc3ccccc3)ccc2O1	-15	-0.31	63*
C[C@@H]1CN([C@H](C)CO)C(=O)c2cccc(NS(=O)(=O)c3ccccc3)c2O[C@@H]1CN(C)Cc1ccc(C(=O)Nc2ccccc2N)cc1	11	-0.28	75*
C[C@@H]1CN([C@@H](C)CO)C(=O)c2cccc(NC(=O)c3ccncc3)c2O[C@H]1CN(C)Cc1ccncc1	13	-0.22	-17
Fc1ccc(Nc2nc3ccccc3nc2Nc2ccc(F)cc2)cc1	.	0.15	.
C[C@@H]1CN([C@H](C)CO)C(=O)Cc2cc(NS(=O)(=O)c3cccs3)ccc2O[C@H]1CN(C)Cc1ccccc1	4	0.15	11
COc1ccc(/C=C2\Oc3cc(O)cc(O)c3C2=O)cc1O	.	0.075	.
C[C@H](CO)N1C[C@H](C)[C@H](CN(C)Cc2ccccc2)Oc2ccc(NC(=O)Nc3cccc4ccccc34)cc2CC1=O	-11	0.13	40
COc1ccc(S(=O)(=O)Nc2ccc3c(c2)CC(=O)N([C@@H](C)CO)C[C@H](C)[C@H](CN(C)Cc2ccc(-c4ccccc4)cc2)O3)cc1	-26	-0.27	29
CC1=CC(C)C2(COC(=O)Nc3ccccc3)COC(c3cccnc3)C1C2C (centres undefined)	.	-0.33	.
COC(=O)CCCCCCC(=O)N/N=C/c1cc(I)cc(I)c1O	27	-0.052	88*
SMILES	INS-1E rescue	YB-1 expression	T cruzi HTS
C[C@H](CO)N1C[C@H](C)[C@H](CN(C)Cc2ccc(Oc3ccccc3)cc2)Oc2c(NC(=O)c3cnccn3)cccc2C1=O	-29	1	69*
O=S(=O)(c1cc(C(F)(F)F)ccc1Cl)N1CCN(Cc2cccc(OCCO)c2)CC1	.	0.082	.
C[C@@H]1CN([C@H](C)CO)C(=O)c2cc(NC(=O)Nc3ccc(C(F)(F)F)cc3)ccc2O[C@@H]1CN(C)Cc1ccc(C(F)(F)F)cc1	-27	-0.0083	25
Cc1noc(C)c1S(=O)(=O)Nc1ccc2c(c1)CC(=O)N([C@@H](C)CO)C[C@H](C)[C@H](CN(C)Cc1ccc(-c3ccccc3)cc1)O2	-12	0.034	19
C[C@H]1CN([C@@H](C)CO)C(=O)c2cc(NC(=O)NC3CCCCC3)ccc2O[C@H]1CN(C)Cc1ccc2c(c1)OCO2	5	0.031	58*
C[C@@H]1CN([C@@H](C)CO)C(=O)Cc2cc(NS(=O)(=O)c3ccc(F)cc3)ccc2O[C@@H]1CN(C)Cc1ccc(-c2ccccc2)cc1	-22	0.21	63*
CC(=O)Oc1cc(OC(C)=O)c2c(c1)O[C@H](c1ccc(OC(C)=O)c(OC(C)=O)c1)[C@H](OC(C)=O)C2	.	0.03	.
O=C(O)c1cccc(CN2CCN(c3ccccc3)CC2)c1	.	0.12	.
C[C@H](CO)N1C[C@H](C)[C@H](CN(C)C(=O)Nc2cccc3ccccc23)Oc2ncc(C#Cc3ccc(C(F)(F)F)cc3)cc2C1=O	.	-0.18	85*
C[C@@H]1CN([C@H](C)CO)C(=O)CCCn2nncc2CO[C@@H]1CN(C)S(=O)(=O)c1ccc(Oc2ccccc2)cc1	-2	-0.011	26
C[C@H]1CN([C@@H](C)CO)C(=O)Cc2cc(NC(=O)Nc3ccc(C(F)(F)F)cc3)ccc2O[C@H]1CN(C)Cc1ccc(Oc2ccccc2)cc1	-19	-0.43	4
CCCCC(=O)N1c2ccccc2C(Nc2ccccc2)CC1C (centres undefined)	.	-0.37	.
C[C@@H]1CCCCO[C@@H](CN(C)S(=O)(=O)c2ccc(Cl)cc2)[C@@H](C)CN([C@H](C)CO)C(=O)c2cc(NC(=O)Nc3ccc(C(F)(F)F)cc3)ccc2O1	-9	-0.38	51
CCN(CC)S(=O)(=O)c1cccc(C(=O)O)c1	.	-1.1	.
Cc1ccc(S(=O)(=O)c2ccc(Cl)cc2)cc1S(=O)(=O)N1CCCC1	.	-0.72	.
C[C@H](CO)N1C[C@H](C)[C@H](CN(C)Cc2ccc(F)cc2)Oc2ncc(-c3cccc(C(F)(F)F)c3)cc2C1=O	.	-0.37	62*
COc1ccc(CN(C)C[C@@H]2Oc3ccc(NC(=O)Cc4ccccc4)cc3CC(=O)N([C@@H](C)CO)C[C@@H]2C)cc1	-4	-0.47	67*
C[C@H](CO)N1C[C@H](C)[C@@H](CN(C)Cc2ccc(Oc3ccccc3)cc2)Oc2c(NC(=O)NC3CCCCC3)cccc2C1=O	-16	-0.16	70*
CS(=O)(=O)c1sc(NC(=O)Nc2ccc(Cl)cc2)c2c1C=CCC2	.	-0.41	.
C[C@@H]1CCCCO[C@@H](CN(C)C(=O)Nc2cccc3ccccc23)[C@@H](C)CN([C@H](C)CO)C(=O)c2cc(NC(=O)Nc3ccc(C(F)(F)F)cc3)ccc2O1	-3	0.098	-21
